In ChEMBL document CHEMBL1132616, “6-Substituted benzopyrans as potassium channel activators: synthesis, vasodilator properties, and multivariate analysis” (1999):

Assays:
Rattus norvegicus [1] = organism: Rattus norvegicus; test: Relaxant potency in rat aorta.; assay type: functional
Outline: (§1)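 Aortic rings (5 mm wide) were denuded of endothelium, confirmed by the absence of a dilator response to 1 mmol/L acetylcholine. Tracheal strips were cut through the ring opposite the muscle layer. Tissues were mounted in 7-mL baths for isometric force recording. Once contraction was stable, cumulative concentration–effect curves were run. Compounds came from 10^-2 M DMSO stocks diluted in water, with final bath DMSO at most 2%.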

Rattus norvegicus [2] = organism: Rattus norvegicus; test: Relaxant potency in rat trachea.; assay type: functional; outline: as §1

Row | Compound | Log 1/C (Rattus norvegicus [1]) | Log 1/C (Rattus norvegicus [2])
1 | CC1(C)C=C(n2ccccc2=O)c2cc(OC(=O)Nc3ccc(C(F)(F)F)cc3)ccc2O1 | 5.1 | 4.54
2 | CC1(C)C=C(n2ccccc2=O)c2cc(C(=N)NO)ccc2O1 | 5.99 | 5.51
3 | CC1(C)C=C(n2ccccc2=O)c2cc(C(=O)c3ccc(O)cc3)ccc2O1 | 6.65 | 5.87
4 | CC1(C)C=C(n2ccccc2=O)c2cc(O)ccc2O1 | 5.44 | 5.31
5 | CC1(C)C=C(n2ccccc2=O)c2ccccc2O1 | 5.43 | 5.05
6 | CC(=O)Oc1ccc2c(c1)C(n1ccccc1=O)=CC(C)(C)O2 | 5.6 | 4.97
7 | CC1(C)C=C(n2ccccc2=O)c2cc(OC(=O)Nc3ccccc3)ccc2O1 | 5.3 | 4.89
8 | Cc1ccccc1C(=O)c1ccc2c(c1)C(n1ccccc1=O)=CC(C)(C)O2 | 6.83 | 6.25
9 | CC1(C)C=C(n2ccccc2=O)c2cc(C(=O)c3ccccc3F)ccc2O1 | 7.08 | 6.34
10 | COc1ccc2c(c1)C(n1ccccc1=O)=CC(C)(C)O2 | 6.55 | 5.99
11 | CC1(C)C=C(n2ccccc2=O)c2cc(Br)ccc2O1 | 7.84 | 7.53
12 | CC1(C)C=C(n2ccccc2=O)c2cc(OCC(=O)c3ccc(F)cc3)ccc2O1 | 4.63 | 4.77
13 | CC1(C)C=C(n2ccccc2=O)c2cc(C(=O)c3ccccc3)ccc2O1 | 6.61 | 6.21
14 | CC1(C)C=C(n2ccccc2=O)c2cc(C(=O)c3cccs3)ccc2O1 | 6.4 | 5.84
15 | Cc1ccc(C)n1-c1ccc2c(c1)C(n1ccccc1=O)=CC(C)(C)O2 | 7.27 | 6.78
16 | CC(=O)c1ccc2c(c1)C(n1ccccc1=O)=CC(C)(C)O2 | 7.37 | 6.65
17 | CC1(C)C=C(n2ccccc2=O)c2cc(C(=O)c3c(F)cccc3F)ccc2O1 | 6.97 | 5.99

Row | Compound | Log 1/C (Rattus norvegicus [1]) | Log 1/C (Rattus norvegicus [2])
18 | CC1(C)C=C(n2ccccc2=O)c2cc(OCC(=O)c3ccccc3)ccc2O1 | 5.05 | 4.69
19 | CC1(C)C=C(n2ccccc2=O)c2cc(C(=O)c3ccccc3C(F)(F)F)ccc2O1 | 6.76 | 5.78
20 | CC1(C)C=C(n2ccccc2=O)c2cc(C(=N)S)ccc2O1 | 6.21 | 5.96
21 | CCC(=O)c1ccc2c(c1)C(n1ccccc1=O)=CC(C)(C)O2 | 6.63 | 5.85
22 | CC1(C)C=C(n2ccccc2=O)c2cc(OC(=O)Nc3ccccc3F)ccc2O1 | 5.38 | 4.22
23 | CC1(C)C=C(n2ccccc2=O)c2cc(C=O)ccc2O1 | 6.91 | 6.14
24 | CC1(C)C=C(n2ccccc2=O)c2cc(C(=O)c3ccc([N+](=O)[O-])cc3)ccc2O1 | 6.2 | 6.09
25 | CC1(C)C=C(n2ccccc2=O)c2cc(-c3ccncc3)ccc2O1 | 6.68 | 6.32
26 | CC1(C)C=C(n2ccccc2=O)c2cc(C#N)ccc2O1 [BIMAKALIM] | 7.67 | 7.1
27 | CC1(C)C=C(n2ccccc2=O)c2cc(C=C(C#N)C#N)ccc2O1 | 6.95 | 6.3
28 | CC1(C)C=C(n2ccccc2=O)c2cc(C(=O)c3ccccc3[N+](=O)[O-])ccc2O1 | 6.17 | 5.64
29 | CC1(C)C=C(n2ccccc2=O)c2cc(OC(=O)Nc3ccc(F)cc3)ccc2O1 | 5.3 | 4.37
30 | CC1(C)C=C(n2ccccc2=O)c2cc(OC(=O)Nc3ccccc3C(F)(F)F)ccc2O1 | 5.58 | 5.19
31 | CC1(C)C=C(n2ccccc2=O)c2cc(OS(=O)(=O)F)ccc2O1 | 7.95 | 7.22
32 | CC1(C)C=C(n2ccccc2=O)c2cc(C(=O)c3ccco3)ccc2O1 | 6.49 | 5.92
33 | COc1ccc(C(=O)c2ccc3c(c2)C(n2ccccc2=O)=CC(C)(C)O3)cc1 | 6.15 | 5.72
34 | CC1(C)C=C(n2ccccc2=O)c2cc(C(F)(F)F)ccc2O1 | 7.61 | 7.37
